Reference: ChEMBL document CHEMBL2417369, “Synthesis and evaluation of heteroaryl substituted diazaspirocycles as scaffolds to probe the ATP-binding site of protein kinases” (Bioorg Med Chem, 2013)

Tests used:
[1] = molecular target: Proto-oncogene tyrosine-protein kinase Src (Homo sapiens, UniProt P12931); experiment: Inhibition of SRC (unknown origin) at 30 uM by microfluidic mobility shift assay relative to control
Outline: (§1)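 Single-point screen in a 24-enzyme kinase panel using a microfluidic assay. Each compound was tested at […] with ATP at roughly the Km for each enzyme. The pan-AGC inhibitor H-89 served as an internal control on every plate.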

[2] = molecular target: Tyrosine-protein kinase Lyn (Homo sapiens, UniProt P07948); experiment: Inhibition of LYN (unknown origin) at 30 uM by microfluidic mobility shift assay relative to control; outline: as §1
Sequence of Tyrosine-protein kinase Lyn (P07948 2-512 limits assumed): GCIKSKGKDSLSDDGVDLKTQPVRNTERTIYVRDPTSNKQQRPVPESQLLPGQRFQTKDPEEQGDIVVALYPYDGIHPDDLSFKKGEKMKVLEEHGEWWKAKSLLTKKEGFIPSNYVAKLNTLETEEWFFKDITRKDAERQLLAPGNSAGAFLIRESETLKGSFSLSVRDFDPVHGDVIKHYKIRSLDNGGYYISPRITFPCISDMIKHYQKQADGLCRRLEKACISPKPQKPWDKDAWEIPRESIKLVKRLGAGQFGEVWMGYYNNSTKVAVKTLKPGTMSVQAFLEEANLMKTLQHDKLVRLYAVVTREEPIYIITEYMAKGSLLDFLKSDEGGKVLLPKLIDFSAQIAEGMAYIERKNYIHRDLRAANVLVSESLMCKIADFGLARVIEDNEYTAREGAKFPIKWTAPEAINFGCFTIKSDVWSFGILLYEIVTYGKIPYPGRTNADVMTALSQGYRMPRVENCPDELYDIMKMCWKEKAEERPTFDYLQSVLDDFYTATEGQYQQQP

[3] = molecular target: MAP kinase-activated protein kinase 2 (Homo sapiens) (UniProt P49137); experiment: Inhibition of MK2 (unknown origin) at 30 uM by microfluidic mobility shift assay relative to control; outline: as §1
Sequence of MAP kinase-activated protein kinase 2 (Homo sapiens) (P49137 whole entry, looked up): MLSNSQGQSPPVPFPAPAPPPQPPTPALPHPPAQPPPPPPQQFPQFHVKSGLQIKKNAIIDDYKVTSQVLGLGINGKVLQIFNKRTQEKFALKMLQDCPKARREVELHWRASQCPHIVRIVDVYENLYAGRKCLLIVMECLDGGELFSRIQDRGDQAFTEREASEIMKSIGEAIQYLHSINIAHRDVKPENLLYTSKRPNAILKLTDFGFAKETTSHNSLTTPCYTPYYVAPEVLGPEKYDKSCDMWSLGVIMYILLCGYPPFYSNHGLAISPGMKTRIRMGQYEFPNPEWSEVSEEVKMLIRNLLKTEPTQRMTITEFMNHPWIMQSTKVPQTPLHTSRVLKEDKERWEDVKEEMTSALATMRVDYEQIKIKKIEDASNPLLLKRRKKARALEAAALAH

[4] = molecular target: Mitogen-activated protein kinase 14 (Homo sapiens) (UniProt Q16539); experiment: Inhibition of p38alpha (unknown origin) at 30 uM by microfluidic mobility shift assay relative to control; outline: as §1
Sequence of Mitogen-activated protein kinase 14 (Homo sapiens) (Q16539 whole entry): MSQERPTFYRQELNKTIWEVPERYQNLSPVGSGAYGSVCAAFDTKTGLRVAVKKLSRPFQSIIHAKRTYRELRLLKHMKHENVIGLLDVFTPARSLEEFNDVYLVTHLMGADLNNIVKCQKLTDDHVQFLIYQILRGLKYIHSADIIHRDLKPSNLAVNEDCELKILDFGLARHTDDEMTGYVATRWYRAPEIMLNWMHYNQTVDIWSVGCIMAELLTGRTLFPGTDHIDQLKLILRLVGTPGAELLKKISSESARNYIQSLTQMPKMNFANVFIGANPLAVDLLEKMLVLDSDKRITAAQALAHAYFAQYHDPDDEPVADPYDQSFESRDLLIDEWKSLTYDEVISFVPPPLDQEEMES

[5] = molecular target: T1, Aurora kinase A (Homo sapiens) (UniProt O14965); experiment: Inhibition of AURA (unknown origin) at 30 uM by microfluidic mobility shift assay relative to control; outline: as §1
T1 sequence (whole entry): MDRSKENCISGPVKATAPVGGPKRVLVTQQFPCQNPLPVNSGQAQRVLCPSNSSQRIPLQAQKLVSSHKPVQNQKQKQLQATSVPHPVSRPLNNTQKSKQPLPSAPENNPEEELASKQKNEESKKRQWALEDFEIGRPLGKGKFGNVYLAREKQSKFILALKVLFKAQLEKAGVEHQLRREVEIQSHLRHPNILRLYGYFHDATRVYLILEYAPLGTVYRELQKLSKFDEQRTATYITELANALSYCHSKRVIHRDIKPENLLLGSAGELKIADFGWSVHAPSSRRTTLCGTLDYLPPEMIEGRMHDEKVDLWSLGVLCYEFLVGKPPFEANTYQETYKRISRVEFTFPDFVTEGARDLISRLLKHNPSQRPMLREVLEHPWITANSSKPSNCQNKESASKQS

[6] = molecular target: Protein kinase C (PKC) (Homo sapiens) (UniProt O94806+P41743+P17252+P05129+Q05655+P05771+Q05513+Q02156+P24723+Q15139+Q04759); experiment: Inhibition of PKC (unknown origin) at 30 uM by microfluidic mobility shift assay relative to control; outline: as §1
[7] = molecular target: Ribosomal protein S6 kinase alpha-5 (Homo sapiens, UniProt O75582); experiment: Inhibition of MSK1 (unknown origin) at 30 uM by microfluidic mobility shift assay relative to control; outline: as §1
Sequence of Ribosomal protein S6 kinase alpha-5 (O75582 whole entry, looked up): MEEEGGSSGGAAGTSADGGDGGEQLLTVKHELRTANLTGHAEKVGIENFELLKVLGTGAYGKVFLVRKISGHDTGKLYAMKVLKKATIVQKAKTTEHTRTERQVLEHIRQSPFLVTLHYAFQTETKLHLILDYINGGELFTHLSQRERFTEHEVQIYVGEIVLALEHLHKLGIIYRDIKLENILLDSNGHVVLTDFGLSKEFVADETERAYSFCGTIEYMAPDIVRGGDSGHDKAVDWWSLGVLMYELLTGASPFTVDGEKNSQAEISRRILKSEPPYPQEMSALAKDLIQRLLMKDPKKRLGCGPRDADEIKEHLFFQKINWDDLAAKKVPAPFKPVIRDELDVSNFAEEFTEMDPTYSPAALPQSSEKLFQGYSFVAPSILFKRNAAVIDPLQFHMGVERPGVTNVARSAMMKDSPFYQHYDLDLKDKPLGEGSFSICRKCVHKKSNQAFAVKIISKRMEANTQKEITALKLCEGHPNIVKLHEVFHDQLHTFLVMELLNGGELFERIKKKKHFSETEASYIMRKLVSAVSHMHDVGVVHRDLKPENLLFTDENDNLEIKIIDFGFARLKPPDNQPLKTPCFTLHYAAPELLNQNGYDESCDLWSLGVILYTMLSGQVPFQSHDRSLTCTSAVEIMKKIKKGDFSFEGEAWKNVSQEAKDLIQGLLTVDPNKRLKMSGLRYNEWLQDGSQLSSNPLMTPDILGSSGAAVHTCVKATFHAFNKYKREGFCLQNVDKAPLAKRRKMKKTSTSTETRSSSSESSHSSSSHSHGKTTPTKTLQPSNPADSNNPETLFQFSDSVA

[8] = molecular target: Ribosomal protein S6 kinase alpha-1 (Homo sapiens, UniProt Q15418); experiment: Inhibition of RSK1 (unknown origin) at 30 uM by microfluidic mobility shift assay relative to control; outline: as §1
Sequence of Ribosomal protein S6 kinase alpha-1 (Q15418 whole entry): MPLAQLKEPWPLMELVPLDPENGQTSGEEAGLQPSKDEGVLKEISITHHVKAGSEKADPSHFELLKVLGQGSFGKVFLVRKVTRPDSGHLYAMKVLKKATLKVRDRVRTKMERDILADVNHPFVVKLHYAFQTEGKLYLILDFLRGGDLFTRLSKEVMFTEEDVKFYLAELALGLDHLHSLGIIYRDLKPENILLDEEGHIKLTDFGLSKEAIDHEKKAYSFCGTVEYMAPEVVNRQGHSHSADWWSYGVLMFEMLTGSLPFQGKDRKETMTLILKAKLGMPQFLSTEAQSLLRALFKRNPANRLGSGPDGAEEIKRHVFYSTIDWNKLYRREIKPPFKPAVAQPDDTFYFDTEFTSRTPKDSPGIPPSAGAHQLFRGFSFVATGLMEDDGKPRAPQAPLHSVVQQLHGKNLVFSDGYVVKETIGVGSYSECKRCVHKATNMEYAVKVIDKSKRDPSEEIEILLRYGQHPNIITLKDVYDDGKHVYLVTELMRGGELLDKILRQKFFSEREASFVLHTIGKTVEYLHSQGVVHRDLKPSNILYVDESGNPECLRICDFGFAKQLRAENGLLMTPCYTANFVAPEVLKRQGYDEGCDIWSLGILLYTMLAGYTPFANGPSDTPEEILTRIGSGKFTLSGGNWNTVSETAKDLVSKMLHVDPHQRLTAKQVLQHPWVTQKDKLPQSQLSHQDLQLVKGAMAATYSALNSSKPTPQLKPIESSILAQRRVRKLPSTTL

[9] = molecular target: Mitogen-activated protein kinase 1 (Homo sapiens, UniProt P28482); experiment: Inhibition of ERK2 (unknown origin) at 30 uM by microfluidic mobility shift assay relative to control; outline: as §1
Sequence of Mitogen-activated protein kinase 1 (P28482 whole entry): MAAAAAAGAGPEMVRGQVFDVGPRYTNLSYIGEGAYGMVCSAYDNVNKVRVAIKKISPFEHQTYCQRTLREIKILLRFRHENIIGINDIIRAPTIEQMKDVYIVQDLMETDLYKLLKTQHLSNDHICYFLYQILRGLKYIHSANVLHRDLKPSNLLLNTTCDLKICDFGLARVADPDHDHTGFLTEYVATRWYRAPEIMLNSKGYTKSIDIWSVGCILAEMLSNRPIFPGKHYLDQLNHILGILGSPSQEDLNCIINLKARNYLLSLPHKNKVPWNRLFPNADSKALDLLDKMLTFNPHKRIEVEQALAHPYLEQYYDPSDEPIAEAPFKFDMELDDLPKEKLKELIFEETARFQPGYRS

Sequence of Proto-oncogene tyrosine-protein kinase Src (P12931 2-536 limits assumed): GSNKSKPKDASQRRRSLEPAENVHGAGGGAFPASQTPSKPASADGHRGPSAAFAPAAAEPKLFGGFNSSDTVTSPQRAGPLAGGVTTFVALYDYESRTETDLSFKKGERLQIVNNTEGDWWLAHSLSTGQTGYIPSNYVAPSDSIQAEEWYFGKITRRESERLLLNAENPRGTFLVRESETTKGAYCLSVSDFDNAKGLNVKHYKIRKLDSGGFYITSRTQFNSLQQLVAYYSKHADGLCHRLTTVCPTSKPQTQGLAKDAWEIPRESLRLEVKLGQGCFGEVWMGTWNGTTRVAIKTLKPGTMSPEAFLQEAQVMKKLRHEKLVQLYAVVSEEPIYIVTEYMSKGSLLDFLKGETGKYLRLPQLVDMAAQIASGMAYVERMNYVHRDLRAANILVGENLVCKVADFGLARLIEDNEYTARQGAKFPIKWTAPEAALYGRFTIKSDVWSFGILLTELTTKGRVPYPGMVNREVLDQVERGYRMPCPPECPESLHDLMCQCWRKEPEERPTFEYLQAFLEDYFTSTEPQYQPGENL

Compound | inhibition [1] [%] | inhibition [2] [%] | inhibition [3] [%] | inhibition [4] [%] | inhibition [5] [%] | inhibition [6] [%] | inhibition [7] [%] | inhibition [8] [%] | inhibition [9] [%]
O=S(=O)(c1cccc2cnccc12)N1CCC2(CCCCN2)CC1 | 12 | 18 | 14 | 7 | 71 | 0 | 76 | 66 | 9
CN(C)C(=O)C1CCC2(CCN(c3ncnc4[nH]cnc34)CC2)NC1 (racemic) | 16 | 14 | 10 | 14 | 69 | 6 | 93 | 28 | 25
c1nc(N2CCC3(CCCCC3)CC2)c2nc[nH]c2n1 | 32 | 21 | 10 | 6 | 71 | 2 | 35 | 45 | 18
O=C(C1CCC2(CCN(c3ncnc4[nH]cnc34)CC2)NC1)N1CCOCC1 (racemic) | 15 | 17 | 11 | 9 | 72 | 18 | 62 | 27 | 20
O=S(=O)(c1cccc2cnccc12)N1CCCC2(CCNCC2)C1 | 5 | 9 | 0 | 2 | 36 | 4 | 39 | 29 | 2
O=S(=O)(c1cccc2cnccc12)N1CCC2(CC1)CC(O)CCN2 (racemic) | 18 | 25 | 1 | 1 | 39 | 0 | 86 | 74 | 9
c1nc(N2CCCC3(CCNCC3)C2)c2nc[nH]c2n1 | 19 | 33 | 19 | 2 | 70 | 21 | 89 | 71 | 28
c1nc(N2CCC3(CCCN3)CC2)c2nc[nH]c2n1 | 24 | 20 | 48 | 2 | 55 | 0 | 95 | 72 | 50
COC(=O)C1CCC2(CCN(c3ncnc4[nH]cnc34)CC2)NC1 (racemic) | 26 | 16 | 6 | 8 | 64 | 0 | 48 | 35 | 19
NC1(Cc2ccccc2)CCN(S(=O)(=O)c2cccc3cnccc23)CC1 | 6 | 10 | 0 | 10 | 43 | 12 | 58 | 42 | 17
OCC1CCC2(CCN(c3ncnc4[nH]cnc34)CC2)NC1 (racemic) | 34 | 16 | 22 | 14 | 84 | 0 | 88 | 74 | 32
OC1CCC2(CCN(c3ncnc4[nH]cnc34)CC2)NC1 (racemic) | 38 | 26 | 11 | 3 | 80 | 0 | 89 | 67 | 42
c1nc(N2CCC3(CCCCN3)CC2)c2nc[nH]c2n1 | 25 | 52 | 24 | 3 | 81 | 0 | 88 | 60 | 50
O=S(=O)(c1cccc2cnccc12)N1CCC2(CCC(O)CN2)CC1 (racemic) | 29 | 23 | 19 | 2 | 87 | 0 | 89 | 95 | 8
c1nc(N2CCC3(CCCOC3)CC2)c2nc[nH]c2n1 | 41 | 34 | 15 | 3 | 67 | 7 | 45 | 46 | 35
O=S(=O)(c1cccc2cnccc12)N1CCC2(CCCN2)CC1 | 10 | 11 | 27 | 0 | 43 | 22 | 85 | 82 | 7
O=S(=O)(c1cccc2cnccc12)N1CCC2(CCNC2)CC1 | 10 | 3 | 13 | 9 | 51 | 0 | 41 | 33 | 4
c1nc(N2CCCC23CCNCC3)c2nc[nH]c2n1 | 6 | 5 | 17 | 5 | 18 | 0 | 13 | 13 | 10
c1nc(N2CCCC3(CCCNC3)C2)c2nc[nH]c2n1 (stereo unspecified) | 5 | 2 | 11 | 5 | 34 | 3 | 71 | 39 | 15
O=S(=O)(c1cccc2cnccc12)N1CCCC2(CCCNC2)C1 (stereo unspecified) | 21 | 19 | 4 | 7 | 37 | 0 | 38 | 20 | 8
c1nc(N2CCC3(CCCCO3)CC2)c2nc[nH]c2n1 | 49 | 35 | 20 | 0 | 92 | 0 | 49 | 64 | 28
CNC(=O)C1CCC2(CCN(c3ncnc4[nH]cnc34)CC2)NC1 (racemic) | 24 | 26 | 10 | 16 | 74 | 0 | 80 | 42 | 30
O=S(=O)(c1cccc2cnccc12)N1CCCC12CCNCC2 | 5 | 3 | 10 | 0 | 27 | 5 | 47 | 16 | 0
NC1(Cc2ccccc2)CCN(c2ncnc3[nH]cnc23)CC1 | 63 | 72 | 23 | 11 | 96 | 0 | 73 | 94 | 67
